Results taken from PubChem BioAssay.
Inconclusive results are not listed.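 Rule for the calls, unless noted: active = RAM network inhibition above 8.4% in each of two replicates, 3 SD over the compound average; inconclusive = above 8.4% inhibition in only one replicate; inactive = 8.4% inhibition or less in each replicate.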

How the values were obtained:
[1] = OD615 S. cerevisiae growth inhibition, permissive medium, pilot counter-assay, permissive growth control for S. cerevisiae lifespan shortening project (AID 705;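 active = growth inhibition above 25% in both replicates, a cutoff set 3 SD above the mean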); settings: OD615, 24 h, at 10 µM, active compounds read high
Outline: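 assay system = Saccharomyces cerevisiae strain carrying genetically modified DeaD replicative-lifespan system | technique = absorbance (optical density) at 615 nm | buffer or medium = permissive raffinose/galactose medium | timing = cells pre-grown 4 h, then 24 h compound exposure, 30 °C humidified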

[2] = Restrictive medium S. cerevisiae growth inhibition, OD615, pilot screen of yeast lifespan reduction project, restrictive growth control (AID 706;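 active = growth inhibition above a set limit, 3 SD over mean compound inhibition, in both replicates, cut at about 43% in these data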;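 note: modified DeaD lifespan yeast strain shifted to restrictive glucose medium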); settings: OD615, 48 h, at 10 µM, active compounds read high
Outline: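 System: modified S. cerevisiae. Buffer or medium: CSMM-D glucose medium. Incubation: 4 h pre-growth plus 48 h compound exposure, 30 °C. Detection: absorbance (optical density) measured at 615 nm.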

[3] = viability gain of MRP-1-high H69AR cells under doxorubicin, pilot screen, MRP-1 activator project, CellTiter-Glo, duplicate (AID 807;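 active = viability increase at or above a cutoff of the median across tested compounds plus 3 SD, cut at about 8.5% in these data, passing the limit was not always enough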;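 note: compound pretreatment 18-22 h then 72 h combined with doxorubicin; 0% = doxorubicin alone and 100% = vehicle without doxorubicin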); settings: H69AR viability with doxorubicin, CellTiter-Glo luminescence; at 10 µM; active compounds read high
[4] = growth suppression of beta-catenin knockout HCT116, pilot screen, human colon tumor cells (AID 823;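 active = cell viability at or below a set limit in both duplicate runs, the limit being the all-compound median minus 4 SD, cut at about 23% in these data, passing the limit was not always enough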;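 note: 0% = wells killed by 20 µM Hyamine and 100% = untreated DMSO cell wells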); settings: CellTiter-Glo, 60 h, at 10 µM, active compounds read low
[5] = growth suppression of PTEN-deleted HCT116, pilot screen, cell-based, HCT116 clonal line, CellTiter-Glo (AID 824;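 active = viability at or below 27.92% in each of two runs, the all-compound median minus 4 SD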;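 note: 0% = 20 µM Hyamine control and 100% = vehicle cell control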); settings: 60 h, at 10 µM, active compounds read low
[6] = inhibitors of the yeast RAM network, pilot screen, dse1pr::URA3 reporter, 5-FOA selection (AID 869;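 active = inhibition over a set limit, the all-compound mean plus 3 SD, in both replicate runs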;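 note: 0% = DMSO wells with no growth and 100% = 10 µM 1-NA-PP1 with full growth; RAM network block rescues cells from 5-FOA so hits raise OD615 growth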); settings: S. cerevisiae dse1pr::URA3 5-FOA growth, OD615, 2 d; at 10 µM; active compounds read high; strain carries analog-sensitive mutant Cbk1 kinase
[7] = RAM signaling pathway blockade in yeast – S. cerevisiae, Pdr1DBD-CYC8 efflux-inhibited sensitized strain, primary screen (AID 1298);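 note: 0% = DMSO untreated cells without growth and 100% = 10 µM 1-NA-PP1 full growth; higher means more yeast growth rescued from 5-FOA killing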; settings: S. cerevisiae cbk1-as DSE1-URA3 strain, 5-FOA growth OD615, 2 d; at 50 µM; active compounds read high

Cc1sc2nc(NCCO)[nH]c(=O)c2c1C
inactive: growth inhibition [1] -15.5% | growth inhibition [2] -23.2% | viability increase [3] -2.72% | viability [4] 107% | viability [5] 97.2% | inhibition [6] 0.885% | RAM network inhibition [7] -1.79%

Cc1oc2c(c(=O)c1C)C(=O)CC(c1ccccc1)C2 (stereo not drawn)
inactive: growth inhibition [1] -10.3% | growth inhibition [2] -15.9% | viability increase [3] -3.41% | viability [4] 88.5% | viability [5] 91% | inhibition [6] 0.115% | RAM network inhibition [7] -1.15%

O=C1Nc2ccccc2C(O)(C(=O)NCc2ccco2)N1c1ccccc1 (stereo not drawn)
inactive: growth inhibition [1] -5.44% | growth inhibition [2] 1.25% | viability increase [3] -1.5% | viability [4] 108% | viability [5] 98.7% | inhibition [6] 0.96% | RAM network inhibition [7] 1.15%

CCc1ccc(Cn2nnc(C(=O)Nc3cccc(C)c3)c2N)cc1
inactive: growth inhibition [1] -7.21% | growth inhibition [2] -2.92% | viability increase [3] -0.67% | viability [4] 102% | viability [5] 95.9% | inhibition [6] 3.39% | RAM network inhibition [7] 8.18%

CS(=O)(=O)c1ccc(C(=O)NC2CCOC2=O)cc1 (stereo not drawn)
inactive: growth inhibition [1] -2.63% | growth inhibition [2] -3.86% | viability increase [3] -1.85% | viability [4] 102% | viability [5] 97.6% | inhibition [6] -0.295% | RAM network inhibition [7] 4.25%

CC1CCN(c2nc3ccccc3nc2C(C#N)S(=O)(=O)c2ccccc2)CC1 (stereo not drawn)
inactive: growth inhibition [1] -32.5% | growth inhibition [2] -14.6% | viability increase [3] -2.55% | viability [4] 91.4% | viability [5] 95.1% | inhibition [6] 1.22% | RAM network inhibition [7] 4.37%

CCOC(=O)C1=C(C)Nc2nc(SCc3cccnc3)nn2C1c1ccc(OC)cc1 (stereo not drawn)
inactive: growth inhibition [1] -6.41% | growth inhibition [2] 2.46% | viability increase [3] -2.64% | viability [4] 98.7% | viability [5] 89% | inhibition [6] 0.58% | RAM network inhibition [7] 4.49%

COc1ccc(C(c2sc3nc(C)nn3c2O)N2CCC(O)CC2)cc1OC (stereo not drawn)
inactive: growth inhibition [1] 4.24% | growth inhibition [2] 0.32% | viability increase [3] -0.06% | viability [4] 106% | viability [5] 100% | inhibition [6] 1.38% | RAM network inhibition [7] 5.56%

O=C(COc1ccc(S(=O)(=O)NC2CCCCC2)cc1)Nc1ccc2c(c1)OCCO2
inactive: growth inhibition [1] -2.47% | growth inhibition [2] 4.23% | viability increase [3] -2.05% | viability [4] 84% | viability [5] 70.8% | inhibition [6] 2.25% | RAM network inhibition [7] 5.01%

CCOC(=O)CSc1nc2ccccc2c(=O)[nH]1
inactive: growth inhibition [1] -13.4% | growth inhibition [2] -17.3% | viability increase [3] -0.36% | viability [4] 105% | viability [5] 100% | inhibition [6] 1.74% | RAM network inhibition [7] 3.03%

CC1CCN(C(=O)CN2C(=O)C(=O)c3ccccc32)CC1
inactive: growth inhibition [1] 3.92% | growth inhibition [2] -0.215% | viability increase [3] -5.16% | viability [4] 100% | viability [5] 97.1% | inhibition [6] 1.33% | RAM network inhibition [7] 3.27%

CCOC(=O)Cn1c(C)nc2ccccc21
inactive: growth inhibition [1] -14% | growth inhibition [2] -14% | viability increase [3] -1.63% | viability [4] 102% | viability [5] 105% | inhibition [6] 1.29% | RAM network inhibition [7] 1.95%

C=CCn1c(SCc2ccc(F)cc2)nc2c1c(=O)[nH]c(=O)n2C
inactive: growth inhibition [1] -8.99% | growth inhibition [2] -8.69% | viability increase [3] -2.64% | viability [4] 96.9% | viability [5] 89% | inhibition [6] 0.25% | RAM network inhibition [7] 2.71%

COC(=O)c1ccc(OC(=O)c2nn(C)cc2Cl)c(OC)c1
inactive: growth inhibition [1] -0.14% | growth inhibition [2] 10.2% | viability increase [3] -5.78% | viability [4] 101% | viability [5] 95.5% | inhibition [6] -0.22% | RAM network inhibition [7] -0.57%

COc1ccc(C(=O)c2coc3ccc(O)c(CN(C)C)c23)cc1
inactive: growth inhibition [1] -15% | growth inhibition [2] -11.6% | viability increase [3] -2.46% | viability [4] 84.4% | viability [5] 76.1% | inhibition [6] 0.74% | RAM network inhibition [7] -1.93%

Cc1cc(C)n(-c2nncc(-c3ccccc3)n2)n1
inactive: growth inhibition [1] 14% | growth inhibition [2] 34.6% | viability increase [3] -2.22% | viability [4] 98.9% | viability [5] 95.6% | inhibition [6] 1.86% | RAM network inhibition [7] 0.92%

COc1cc2ccccc2cc1-c1nnc(COc2ccccc2)o1
inactive: growth inhibition [1] -8.96% | growth inhibition [2] -14.4% | viability increase [3] -2.61% | viability [4] 98.2% | viability [5] 83.4% | inhibition [6] 4% | RAM network inhibition [7] 2.39%

COc1cccc(C2NC(C)(C(=O)O)C3C(=O)N(C(C)C)C(=O)C23)c1O (stereo not drawn)
inactive: growth inhibition [1] 2.59% | growth inhibition [2] 1.56% | viability increase [3] -1.19% | viability [4] 91.5% | viability [5] 91.3% | inhibition [6] 1.82% | RAM network inhibition [7] 2.7%

Cc1ccc(Cn2c(CN3CC(C)OC(C)C3)nc3c2c(=O)n(C)c(=O)n3C)cc1 (stereo not drawn)
inactive: growth inhibition [1] -5.45% | growth inhibition [2] -10.8% | viability increase [3] -1.28% | viability [4] 96.1% | viability [5] 95.1% | inhibition [6] 2.09% | RAM network inhibition [7] 1.95%

Cc1nn(C)c(C)c1NS(=O)(=O)c1ccccc1
inactive: growth inhibition [1] -9.1% | growth inhibition [2] -6.73% | viability increase [3] -0.34% | viability [4] 98% | viability [5] 88.4% | inhibition [6] 0.545% | RAM network inhibition [7] 6.15%

Clc1ccc(-c2nc(-c3ccccn3)no2)cc1Cl
inactive: growth inhibition [1] -4.08% | growth inhibition [2] 0.26% | viability increase [3] -4.17% | viability [4] 72.6% | viability [5] 67.7% | inhibition [6] 2.6% | RAM network inhibition [7] 3.88%

CC1CCCCN1CCNC(=O)c1cc2c(-c3ccccc3F)nn(C)c2s1 (stereo not drawn)
inactive: growth inhibition [1] -3.09% | growth inhibition [2] 0.025% | viability increase [3] -6.73% | viability [4] 48% | viability [5] 59.6% | inhibition [6] 0.095% | RAM network inhibition [7] 5.89%

Cc1cc(C)nc(SCC(=O)NCc2ccco2)n1
inactive: growth inhibition [1] 3.65% | growth inhibition [2] 6.47% | viability increase [3] -5.58% | viability [4] 70.6% | viability [5] 78.4% | inhibition [6] -0.38% | RAM network inhibition [7] 2.1%

O=C(COc1ccc(F)cc1)Nc1nccs1
inactive: growth inhibition [1] -3.23% | growth inhibition [2] 4.43% | viability increase [3] 2.32% | viability [4] 103% | viability [5] 90.2% | inhibition [6] 3.26% | RAM network inhibition [7] 5.34%
